Laboratory results: ChEMBL document CHEMBL2440058, “Synthesis and structure-activity relationship studies of novel dihydropyridones as androgen receptor modulators” (J Med Chem, 2013)
The source made the active and inactive calls.

Columns and labels:
[1] = molecular target: T1, Androgen receptor (Homo sapiens) (UniProt P10275); assay: Inhibition of androgen receptor in human LNCAP cells assessed as decrease in PSA mRNA expression at 5 uM by RT-PCR analysis relative to control; type: cell-based
T1 sequence (whole entry): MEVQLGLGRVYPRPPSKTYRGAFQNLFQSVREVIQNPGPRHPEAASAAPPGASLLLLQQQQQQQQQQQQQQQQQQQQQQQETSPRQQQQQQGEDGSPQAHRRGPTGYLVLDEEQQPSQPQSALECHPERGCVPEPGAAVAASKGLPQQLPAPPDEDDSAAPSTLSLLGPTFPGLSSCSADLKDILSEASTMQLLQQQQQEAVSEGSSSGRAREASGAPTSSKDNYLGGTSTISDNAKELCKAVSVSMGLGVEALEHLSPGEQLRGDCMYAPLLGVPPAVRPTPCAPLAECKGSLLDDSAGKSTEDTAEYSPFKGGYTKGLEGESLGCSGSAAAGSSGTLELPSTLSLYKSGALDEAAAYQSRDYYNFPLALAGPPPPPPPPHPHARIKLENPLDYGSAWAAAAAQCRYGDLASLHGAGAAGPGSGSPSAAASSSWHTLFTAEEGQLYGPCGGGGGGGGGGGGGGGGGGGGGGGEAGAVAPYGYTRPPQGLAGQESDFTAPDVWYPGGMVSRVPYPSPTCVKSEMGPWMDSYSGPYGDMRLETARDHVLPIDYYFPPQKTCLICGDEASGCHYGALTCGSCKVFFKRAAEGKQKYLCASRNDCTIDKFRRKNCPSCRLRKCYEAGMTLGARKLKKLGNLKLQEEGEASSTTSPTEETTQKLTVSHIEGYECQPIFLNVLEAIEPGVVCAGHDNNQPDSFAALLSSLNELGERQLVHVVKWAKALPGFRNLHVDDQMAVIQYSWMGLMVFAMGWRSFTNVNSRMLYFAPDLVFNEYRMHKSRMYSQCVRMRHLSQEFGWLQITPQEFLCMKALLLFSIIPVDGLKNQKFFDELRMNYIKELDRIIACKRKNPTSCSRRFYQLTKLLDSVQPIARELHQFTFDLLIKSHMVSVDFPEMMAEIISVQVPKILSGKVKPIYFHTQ
Procedure, shortened: (§1)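 LNCaP cells grown in RPMI 1640 with 10% FBS at 37°C. Transcript levels measured by real-time RT-PCR with rRNA as the reference gene. Relative RNA calculated from threshold cycles by the comparative Ct method.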

[2] = molecular target: T1, Androgen receptor (Homo sapiens); assay: Inhibition of androgen receptor in human LNCAP cells assessed as decrease in TMPRSS2 mRNA expression at 5 uM by RT-PCR analysis relative to control; type: cell-based; procedure, shortened: as §1
Androgen receptor = molecular target: T2, Androgen receptor (Homo sapiens, UniProt P10275); assay: Displacement of Fluormone AL Green from androgen receptor ligand binding domain (unknown origin) after 4 hrs by fluorescence polarization assay
T2 sequence (P10275 whole entry): T1 sequence (whole entry)

LNCaP = assay: Cytotoxicity against human LNCAP cells at 5.56 to 50 uM after 48 hrs by 7-AAD dye-based flow cytometric analysis; type: cell-based
Procedure, shortened: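 LNCaP cells (RPMI 1640, 10% FBS, 37°C) exposed to compound for 48 h in 10% FBS medium; 1% DMSO as vehicle control. Viable cell count measured by flow cytometry using 7-AAD viability stain.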

[3] = molecular target: T1, Androgen receptor (Homo sapiens); settings: LNCaP, at 0.5 to 3 µM

Structure (SMILES) | inhibition [1] | inhibition [2] | IC50 (Androgen receptor) [µM] | Activity (LNCaP) | inhibition [3]
O=C(O[C@H]1C(=O)C=CN(C(=O)/C=C/c2ccccc2)[C@@H]1c1ccccc1)c1ccc(F)cc1C(F)(F)F (racemic) | Active | Active | 30.1 | Non-toxic | inactive
CC(C)(C)[Si](C)(C)O[C@H]1C(=O)C=CN(C(=O)C2CC2)[C@@H]1c1ccc2c(c1)OCO2 (racemic) | 90% | 90% |  |  | 
CC(C)(C)[Si](C)(C)O[C@H]1C(=O)C=CN(C(=O)Cc2ccccc2)[C@@H]1c1ccc2c(c1)OCO2 (racemic) | 90% | 90% |  |  | 
CC(C)(C)[Si](C)(C)O[C@H]1C(=O)C=CN(C(=O)Oc2ccccc2)[C@@H]1c1ccc2c(c1)OCO2 (racemic) | 90% | 90% |  |  | 
CC(C)(C)[Si](C)(C)O[C@H]1C(=O)C=CN(C(=O)Oc2ccccc2)[C@@H]1c1ccccc1 (racemic) | 90% | 90% |  |  | 
CC(C)(C)[Si](C)(C)O[C@H]1C(=O)C=CN(C(=O)c2ccc(C(F)(F)F)nc2)[C@@H]1c1ccc2c(c1)OCO2 (racemic) | 90% | 90% |  |  | 
CC(C)(C)[Si](C)(C)O[C@H]1C(=O)C=CN[C@@H]1c1ccc2c(c1)OCO2 (racemic) | 90% | 90% |  |  | 
CC(C)=C[C@@H]1[C@@H](OC(=O)c2ccc(F)cc2C(F)(F)F)C(=O)C=CN1C(=O)Oc1ccccc1 (racemic) | Active | Active |  |  | 
CC(C)[C@@H]1[C@@H](OC(=O)c2ccc(F)cc2C(F)(F)F)C(=O)C=CN1C(=O)Oc1ccccc1 (racemic) | Active | Active |  |  | 
COc1ccc(C(=O)O[C@H]2C(=O)C=CN(C(=O)/C=C/c3ccccc3)[C@@H]2c2ccccc2)cc1 (racemic) | Active | Active |  |  | 
C[C@@H]1[C@@H](OC(=O)c2ccc(F)cc2C(F)(F)F)C(=O)C=CN1C(=O)Oc1ccccc1 (racemic) | Active | Active |  |  | 
Cc1csc([C@@H]2[C@@H](O)C(=O)C=CN2C(=O)Oc2ccccc2)c1 (racemic) | 90% | 90% |  |  | 
Cc1csc([C@@H]2[C@@H](OC(=O)N(C)c3ccccc3)C(=O)C=CN2C(=O)C2CC2)c1 (racemic) | 90% | 90% |  |  | 
Cc1csc([C@@H]2[C@@H](OC(=O)N(C)c3ccccc3)C(=O)C=CN2C(=O)Oc2ccccc2)c1 (racemic) | 90% | 90% |  |  | 
Cc1csc([C@@H]2[C@@H](OC(=O)N(C)c3ccccc3)C(=O)C=CN2C(=O)c2ccc(C(F)(F)F)nc2)c1 (racemic) | 90% | 90% |  |  | 
Cc1csc([C@@H]2[C@@H](OC(=O)c3ccc(F)cc3C(F)(F)F)C(=O)C=CN2C(=O)Oc2ccccc2)c1 (racemic) | Active | Active |  |  | 
Cc1csc([C@H]2NC=CC(=O)[C@@H]2OC(=O)N(C)c2ccccc2)c1 (racemic) | 90% | 90% |  |  | 
N#Cc1ccc(C(=O)O[C@H]2C(=O)C=CN(C(=O)/C=C/c3ccccc3)[C@@H]2c2ccccc2)cc1 (racemic) | Active | Active |  |  | 
N#Cc1cccc(C(=O)O[C@H]2C(=O)C=CN(C(=O)/C=C/c3ccccc3)[C@@H]2c2ccccc2)c1 (racemic) | Active | Active |  |  | 

Structure (SMILES) | inhibition [1] | inhibition [2] | IC50 (Androgen receptor) [µM] | Activity (LNCaP) | inhibition [3]
O=C(/C=C/c1cccc(C(F)(F)F)c1)O[C@H]1C(=O)C=CN(C(=O)/C=C/c2ccccc2)[C@@H]1c1ccccc1 (racemic) | Active | Active |  |  | 
O=C(Cc1ccccc1)O[C@H]1C(=O)C=CN(C(=O)/C=C/c2ccccc2)[C@@H]1c1ccccc1 (racemic) | Active | Active |  |  | 
O=C(O[C@H]1C(=O)C=CN(C(=O)/C=C/c2ccccc2)[C@@H]1c1ccccc1)C1CC1 (racemic) | Active | Active |  |  | 
O=C(O[C@H]1C(=O)C=CN(C(=O)/C=C/c2ccccc2)[C@@H]1c1ccccc1)c1ccc(Cl)cc1 (racemic) | Active | Active |  |  | 
O=C(O[C@H]1C(=O)C=CN(C(=O)/C=C/c2ccccc2)[C@@H]1c1ccccc1)c1ccccc1C(F)(F)F (racemic) | Active | Active |  |  | 
O=C(O[C@H]1C(=O)C=CN(C(=O)Oc2ccccc2)[C@@H]1c1cc(F)cc(F)c1)c1ccc(F)cc1C(F)(F)F (racemic) | Active | Active |  |  | 
O=C(O[C@H]1C(=O)C=CN(C(=O)Oc2ccccc2)[C@@H]1c1ccc2c(c1)OCO2)c1ccc(F)cc1C(F)(F)F (racemic) | Active | Active |  |  | 
O=C(O[C@H]1C(=O)C=CN(C(=O)Oc2ccccc2)[C@@H]1c1cccc(-c2ccccc2)c1)c1ccc(F)cc1C(F)(F)F (racemic) | Active | Active |  |  | 
O=C(O[C@H]1C(=O)C=CN(C(=O)Oc2ccccc2)[C@@H]1c1ccccc1)c1ccc(F)cc1C(F)(F)F (racemic) | Active | Active |  |  | 
O=C(O[C@H]1C(=O)C=CN(C(=O)c2ccccc2)[C@@H]1c1ccccc1)c1ccc(F)cc1C(F)(F)F (racemic) | 90% | 90% |  |  | 
O=C1C=CN(C(=O)/C=C/c2ccccc2)[C@H](c2ccccc2)[C@H]1O (racemic) | Active | Active |  |  | 
O=C1C=CN(C(=O)Oc2ccccc2)[C@H](c2ccc(-c3ccccc3)cc2)C1 (racemic) | 90% | 90% |  |  | 
O=C1C=CN(C(=O)Oc2ccccc2)[C@H](c2ccc3c(c2)OCO3)[C@H]1O (racemic) | 90% | 90% |  |  | 
O=C1C=CN(C(=O)Oc2ccccc2)[C@H](c2cccc(-c3ccccc3)c2)[C@H]1O (racemic) | 90% | 90% |  |  | 
O=C1C=CN(C(=O)Oc2ccccc2)[C@H](c2ccccc2)C1 (racemic) | 90% | 90% |  |  | 
O=C1C=CN(C(=O)Oc2ccccc2)[C@H](c2ccccc2)[C@H]1O (racemic) | 90% | 90% |  |  | 
O=C1C=CN(C(=O)c2ccccc2)[C@H](c2ccccc2)[C@H]1O (racemic) | 90% | 90% |  |  | 
O=C1C=CN[C@H](c2ccccc2)[C@H]1O (racemic) | 90% | 90% |  |  | 
